These results are taken from ChEMBL document CHEMBL1137754, “Inhibitors of potassium channels KV1.3 and IK-1 as immunosuppressants” (Bioorg Med Chem Lett, 2009).

The source made the active and inactive calls. No cut-off for these calls is given here. Bounds are passed on as bounds.

For data set [1], the target named is T1, Potassium voltage-gated channel subfamily A member 3 (Homo sapiens, UniProt P22001). As to the kind of experiment: Inhibition of cloned Kv1.3 channel expressed in mammalian cells at 2 uM by whole cell patch clamp assay. In kind it is cell-based. The method, boiled down:
(§1)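 Whole-cell patch clamp recording, n ≥ 2 individual experiments per compound concentration using different cells. Dose–response curves used four or more concentrations.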
On the technique in general: In patch-clamp work, channel activity is measured electrically.

Data set [2] concerns HaCaT. The experiment in a line: Inhibition of human HaCaT cell proliferation after 48 hrs. Format: functional, cell-based. The procedure, abridged:
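HaCaT keratinocytes were seeded in KBM/10% FCS and held 24 h at 37 °C. Compounds diluted in KBM/FCS (final 1% DMSO) were added in triplicate and incubated 48 h.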

Data set [3] concerns the target T1, Potassium voltage-gated channel subfamily A member 3. The experiment in a line: Inhibition of cloned Kv1.3 channel expressed in mammalian cells at 20 uM by whole cell patch clamp assay. Format: cell-based. The procedure, abridged: as §1
The target is the same in data set [4]. As to the kind of experiment: Inhibition of cloned Kv1.3 channel expressed in mammalian cells at 20 uM by whole cell patch clamp assay.
Data set [5] has the same target. As to the kind of experiment: Inhibition of cloned Kv1.3 channel expressed in mammalian cells by whole cell patch clamp assay. Format: cell-based. The procedure, abridged: as §1
Data set [6] deals with Intermediate conductance calcium-activated potassium channel protein 4 (Homo sapiens, UniProt O15554). The experiment in a line: Inhibition of human cloned IK1 expressed in african green monkey COS7 cells by whole cell patch clamp assay. Format: cell-based, COS-7.
Data set [7] deals with PBMC. The experiment in a line: Immunosuppressant activity in human effector memory T cells of PBMC assessed as inhibition of anti-CD3 antibody-induced cell proliferation by ELISA in presence of 5 uM Kv1.3-blocker PAP1. In kind it is functional, cell-based. The procedure, abridged: (§2)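 T_EM fraction of PBMCs stimulated with anti-CD3 antibody; proliferation dose–response curves for one channel blocker were run against a fixed background of a blocker of the other channel (IK-1 blocker, or 5 µM PAP-1 for Kv1.3). The read-out was EC50.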

The subject of data set [8] is HaCaT. As to the kind of experiment: (§3) Cytotoxicity against human HaCaT cells. Format: cell-based. Conditions: hacat.
Data set [9] concerns HaCaT. As to the kind of experiment: Cytotoxicity against human HaCaT cells up to 50 uM. Format: cell-based.
A further data set relates to Mus musculus. The experiment in a line: Antiinflammatory activity against oxazolone-induced delayed type hypersensitivity in mouse assessed as reduction in ear swelling at 1%, topically applied 30 mins post oxazolone challenge. Format: functional. Set-up: scale not given: the % may be the effect or the level left. The method, boiled down: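 Mouse DTH ear-swelling model with oxazolone sensitization and challenge. A single topical dose at 1% in ethanol–DMSO 4:1 was applied 30 min after challenge. The read-out was ear swelling relative to a vehicle-treated group. Protopic (0.1%) served as positive control. Values are means of n = 5 animals per group.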

Data set [10] is described as follows: Cytotoxicity against human effector memory T cells of PBMC up to 50 uM. Format: cell-based.
Data set [11] has as its system PBMC. As to the kind of experiment: Immunosuppressant activity in human effector memory T cells of PBMC assessed as inhibition of anti-CD3 antibody-induced cell proliferation by ELISA. Format: functional, cell-based.
A short description of data set [12]: as §3. Format: cell-based. Conditions: HaCaT cells, read-out: LD50 (the source's name).
Data set [13] can be described thus: Cytotoxicity against human effector memory T cells of PBMC. In kind it is cell-based, T-cell. The note with it: effector memory T cells from PBMC, read-out: LD50 (the source's name).
Data set [14] has as its system PBMC. The experiment in a line: Immunosuppressant activity in human effector memory T cells of PBMC assessed as inhibition of anti-CD3 antibody-induced cell proliferation by ELISA in presence of 5 uM IK1-blocker 5-(4-Chloro-benzenesulfonyl)-5,6-dihydro-dibenzo[b,d]azepin-7-one. Format: functional, cell-based. The procedure, abridged: as §2
In general terms: In an ELISA, binding on a coated surface is turned into a signal by an enzyme label.

In data set [15] the test system is PBMC. The experiment in a line: Immunosuppressant activity in human effector memory T cells of PBMC assessed as inhibition of anti-CD3 antibody-induced cell proliferation by ELISA in presence of 16.7 uM IK1-blocker 5-(4-Chloro-benzenesulfonyl)-5,6-dihydro-dibenzo[b,d]azepin-7-one. Format: functional, cell-based. The method, boiled down: as §2
Data set [16] concerns PBMC. The experiment in a line: Immunosuppressant activity in human effector memory T cells of PBMC assessed as inhibition of anti-CD3 antibody-induced cell proliferation by ELISA in presence of 5 uM IK1-blocker 5-(Toluene-4-sulfonyl)-5,6-dihydro-dibenzo[b,d]azepin-7-one. Format: functional, cell-based. The method, boiled down: as §2
Data set [17] concerns PBMC. The experiment in a line: Immunosuppressant activity in human effector memory T cells of PBMC assessed as inhibition of anti-CD3 antibody-induced cell proliferation by ELISA in presence of 5 uM IK1-blocker TRAM34. Format: functional, cell-based. The procedure, abridged:
as §2

Sequence of Intermediate conductance calcium-activated potassium channel protein 4 (O15554 whole entry): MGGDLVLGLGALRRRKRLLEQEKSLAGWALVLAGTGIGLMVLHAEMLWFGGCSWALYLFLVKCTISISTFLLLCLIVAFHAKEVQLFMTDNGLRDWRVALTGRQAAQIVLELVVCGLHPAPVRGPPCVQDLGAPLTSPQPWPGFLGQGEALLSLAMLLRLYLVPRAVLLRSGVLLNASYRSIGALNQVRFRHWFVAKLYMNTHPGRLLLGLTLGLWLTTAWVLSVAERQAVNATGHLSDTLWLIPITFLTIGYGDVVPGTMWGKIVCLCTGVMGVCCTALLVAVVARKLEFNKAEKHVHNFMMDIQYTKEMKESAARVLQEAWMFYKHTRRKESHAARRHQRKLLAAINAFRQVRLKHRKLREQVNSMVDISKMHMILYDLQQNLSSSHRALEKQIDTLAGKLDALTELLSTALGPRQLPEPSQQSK
T1 sequence (P22001 whole entry): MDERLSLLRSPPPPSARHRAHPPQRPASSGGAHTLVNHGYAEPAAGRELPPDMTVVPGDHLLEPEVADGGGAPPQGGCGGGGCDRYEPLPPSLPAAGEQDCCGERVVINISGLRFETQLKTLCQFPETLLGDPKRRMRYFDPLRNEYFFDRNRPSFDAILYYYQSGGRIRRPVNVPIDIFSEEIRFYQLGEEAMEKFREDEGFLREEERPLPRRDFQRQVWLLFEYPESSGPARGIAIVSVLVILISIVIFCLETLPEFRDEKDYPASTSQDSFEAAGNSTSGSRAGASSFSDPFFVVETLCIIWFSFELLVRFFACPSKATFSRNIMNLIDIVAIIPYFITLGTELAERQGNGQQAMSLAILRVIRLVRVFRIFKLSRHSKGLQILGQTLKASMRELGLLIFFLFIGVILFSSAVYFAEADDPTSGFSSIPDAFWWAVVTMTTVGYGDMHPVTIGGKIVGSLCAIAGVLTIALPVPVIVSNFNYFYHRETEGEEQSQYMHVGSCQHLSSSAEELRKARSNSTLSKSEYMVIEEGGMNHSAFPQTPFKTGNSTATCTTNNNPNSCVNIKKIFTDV

As for `O=C(O)C(=O)C1c2ccccc2-c2ccccc2N1C(=O)c1ccco1` (configuration not stated), in [1], the inhibition was determined as 41%.

On to `O=c1c2ccccc2c2ccccc2n1CCn1cccc1`, for which the EC50 with HaCaT [2] came out at 2.3 µM. For the same compound, the inhibition in [3] and in data set [4] was 57% each time.

As for `CC(=O)N1c2ccccc2-c2ccccc2C1c1c[nH]c2ccccc12` (configuration not stated), the midpoint of inhibition in [5], the IC50, lay at 5 µM.

In data set [1], `O=C(c1ccc[nH]1)C1c2ccccc2-c2ccccc2N1C(=O)c1ccco1` (configuration not stated) gave an inhibition of 15%.

`O=C(CCc1ccccc1)C1c2ccccc2-c2ccccc2N1C(=O)c1ccco1` (configuration not stated) registered an inhibition in data set [1] of 15%.

On to `O=C1CN(S(=O)(=O)c2cccs2)c2ccccc2-c2ccccc21`, for which the values for the IC50 in data set [5] and in [6] were 13 µM and 2.4 µM, respectively.

Compound `CCCC(C)C(=O)N1c2ccccc2-c2ccccc2C1c1cccs1` (configuration not stated) showed an IC50 in data set [5] of under 2 µM. The inhibition in data set [1] was 59%.

Consider `O=c1[nH]c2ccccc2c2ccccc12`, for which the inhibition in [4] stood at 12%.

For `O=C1CN(C(=O)c2cccc(Cl)c2)c2ccccc2-c2ccccc21`, the IC50 in data set [5] stood at 3.4 µM; in data set [6], 1.3 µM.

In the case of `O=C(c1cc(F)ccc1F)N1c2ccccc2-c2ccccc2C1c1cccs1` (configuration not stated), the inhibition in data set [1] came to 27%.

Consider `COc1ccc(C(=O)C2c3ccccc3-c3ccccc3N2C(=O)c2ccco2)cc1` (configuration not stated), for which, in data set [1], the inhibition was determined as 13%.

Turning to `Cc1ccc(S(=O)(=O)N2CC(=O)c3ccccc3-c3ccccc32)cc1`, the EC50 is 2.5 µM in the data set on PBMC [7] and 8.4 µM in the data set with HaCaT [2]. The Activity entry is listed as “Non-toxic” in the data set with HaCaT [8], “Non-toxic” in the data set with HaCaT [9], 20% in the data set with Mus musculus and “Non-toxic” in data set [10]. Also, the figures for the IC50 in [5] and in data set [6] were 5.8 µM and 2.1 µM, respectively. The outcome in the data set with PBMC [11] was inactive.

With `Clc1ccccc1C(c1ccccc1)(c1ccccc1)n1cccn1`, the figures for the 50% effective concentration (EC50) with PBMC [7] and in the data set with HaCaT [2] were 0.025 µM and 40 µM, respectively. Besides, in data set [5], the IC50 is 5 µM. Also, the outcome in the data set on PBMC [11] was inactive.

On to `Clc1ccccc1C(c1ccccc1)(c1ccccc1)n1ccnc1` [CLOTRIMAZOLE], for which the CC50 in data set [12] and in data set [13] was 40 µM each time. The compound also gave an IC50 in data set [5] of 6 µM. The compound further displayed an EC50 with HaCaT [2] of 15 µM. In addition, the Activity in the data set on Mus musculus turned out to be 20%.

On to `O=C1CN(S(=O)(=O)c2ccc([N+](=O)[O-])cc2)c2ccccc2-c2ccccc21`, for which, in data set [5], the IC50 is over 10 µM.

`O=C(c1ccc2c(c1)OCO2)C1c2ccccc2-c2ccccc2N1C(=O)c1ccco1` (configuration not stated) gave an inhibition in data set [1] of 8%.

Compound `O=C(CCC1CCCC1)C1c2ccccc2-c2ccccc2N1C(=O)c1ccco1` (configuration not stated) had an inhibition in data set [1] of 11%.

Regarding `O=c1ccc2c(OCCCCOc3ccccc3)c3ccoc3cc2o1`, the EC50 was 1.2 µM in the data set on PBMC [14]; 0.5 µM in the data set with PBMC [15]; 0.4 µM with PBMC [16]; 0.43 µM in the data set on PBMC [17]; 25 µM in the data set with PBMC [11]. Also, the IC50 in data set [6] amounted to 10 µM.

Consider `Cc1ccc(C(=O)N2CC(=O)c3ccccc3-c3ccccc32)cc1`, for which the IC50 in [5] was determined as 4 µM; in data set [6] it was 16 µM.

For `O=C1CN(S(=O)(=O)c2cccc(Cl)c2)c2ccccc2-c2ccccc21`, the IC50 in [5] amounted to 3.6 µM.

`COc1cccc(C(=O)C2c3ccccc3-c3ccccc3N2C(=O)c2ccco2)c1` (configuration not stated) displayed an inhibition in [1] of 30%.

For orientation: inhibition means the drop in the measured response relative to a control, in per cent. The term EC50 denotes the concentration needed to bring the measured effect to its halfway point. The IC50 is the concentration that gives 50% inhibition.
